Reference: ChEMBL document CHEMBL1157383, “Antiproliferative oleanane saponins from Meryta denhamii” (J Nat Prod, 2008)

Legend:
J774.A1 = assay: Antiproliferative activity against mouse J774.A1 cells after 72 hrs by MTT conversion assay; format: cell-based; conditions: J774.A1, 72 h
Summary of the method: (§1)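 Cells (3.4 × 10^4) plated in 96-well plates and left to adhere 2 h at 37 °C, 5% CO2/95% air; medium replaced, 1:4 serial dilutions of compound added, incubated 72 h. Viability by MTT conversion, OD read at 620 nm; % dead cells = 100 − (OD treated/OD control) × 100. 6-mercaptopurine serial dilutions run in some experiments.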

HEK293 = assay: Antiproliferative activity against human HEK293 cells after 72 hrs by MTT conversion assay; format: cell-based; conditions: HEK293, 72 h; summary of the method: as §1
WEHI-164 = assay: Antiproliferative activity against mouse WEHI164 cells after 72 hrs by MTT conversion assay; format: functional, cell-based; conditions: WEHI-164, 72 h; summary of the method: as §1

C[C@@H]1O[C@@H](O[C@H]2[C@H](O)[C@@H](O)[C@H](OC[C@H]3O[C@@H](OC(=O)[C@]45CCC(C)(C)C[C@H]4C4=CC[C@@H]6[C@@]7(C)CC[C@H](O[C@H]8OC[C@H](O)[C@H](O[C@@H]9O[C@H](CO)[C@@H](O[C@@H]%10O[C@H](CO)[C@@H](O)[C@H](O)[C@H]%10O)[C@H](O)[C@H]9O)[C@H]8O)C(C)(C)[C@@H]7CC[C@@]6(C)[C@]4(C)CC5)[C@H](O)[C@@H](O)[C@@H]3O)O[C@@H]2CO)[C@H](O)[C@H](O)[C@H]1O showed an IC50 (J774.A1) of 3 µM.
CC1(C)CC[C@]2(C(=O)O[C@@H]3O[C@H](CO)[C@@H](O)[C@H](O)[C@H]3O)[C@H](O)C[C@]3(C)C(=CC[C@@H]4[C@@]5(C)CC[C@H](O[C@@H]6O[C@H](C(=O)O)[C@@H](O)[C@H](O)[C@H]6O[C@@H]6O[C@H](CO)[C@@H](O)[C@H](O)[C@H]6O)C(C)(C)[C@@H]5CC[C@]43C)[C@@H]2C1 gave an IC50 (J774.A1) of 0.19 µM, an IC50 (HEK293) of 0.23 µM and an IC50 (WEHI-164) of 0.34 µM.
C[C@@H]1O[C@@H](O[C@H]2[C@H](O)[C@@H](O)[C@H](OC[C@H]3O[C@@H](OC(=O)[C@]45CCC(C)(C)C[C@H]4C4=CC[C@@H]6[C@@]7(C)CC[C@H](O[C@H]8OC[C@H](O)[C@H](O[C@@H]9O[C@H](CO)[C@@H](O)[C@H](O)[C@H]9O)[C@H]8O)C(C)(C)[C@@H]7CC[C@@]6(C)[C@]4(C)CC5)[C@H](O)[C@@H](O)[C@@H]3O)O[C@@H]2CO)[C@H](O)[C@H](O)[C@H]1O was tested, and the IC50 (J774.A1) was 3.6 µM and the IC50 (WEHI-164) was 7 µM.
C[C@@H]1O[C@@H](O[C@H]2[C@H](O)[C@@H](O)[C@H](OC[C@H]3O[C@@H](OC(=O)[C@]45CCC(C)(C)C[C@H]4C4=CC[C@@H]6[C@@]7(C)CC[C@H](O[C@@H]8O[C@H](C(=O)O)[C@@H](O)[C@H](O)[C@H]8O[C@@H]8O[C@H](CO)[C@@H](O)[C@H](O)[C@H]8O)C(C)(C)[C@@H]7CC[C@@]6(C)[C@]4(C)CC5)[C@H](O)[C@@H](O)[C@@H]3O)O[C@@H]2CO)[C@H](O)[C@H](O)[C@H]1O gave an IC50 (J774.A1) of 6.9 µM.
In the case of C[C@@H]1O[C@@H](O[C@H]2[C@H](O)[C@@H](O)[C@H](OC[C@H]3O[C@@H](OC(=O)[C@]45CCC(C)(C)C[C@H]4C4=CC[C@@H]6[C@@]7(C)CC[C@H](O[C@H]8OC[C@H](O)[C@H](O)[C@H]8O)C(C)(C)[C@@H]7CC[C@@]6(C)[C@]4(C)CC5)[C@H](O)[C@@H](O)[C@@H]3O)O[C@@H]2CO)[C@H](O)[C@H](O)[C@H]1O, the IC50 (J774.A1) is reported as 2.5 µM and the IC50 (WEHI-164) is reported as 3.4 µM.
For C[C@@H]1O[C@@H](O[C@H]2[C@H](O)[C@@H](O)[C@H](O[C@@H]3[C@@H](O)[C@H](OC[C@H]4O[C@@H](OC(=O)[C@]56CCC(C)(C)C[C@H]5C5=CC[C@@H]7[C@@]8(C)CC[C@H](O[C@H]9OC[C@H](O)[C@H](O[C@@H]%10O[C@H](CO)[C@@H](O[C@@H]%11O[C@H](CO)[C@@H](O)[C@H](O)[C@H]%11O)[C@H](O)[C@H]%10O)[C@H]9O)C(C)(C)[C@@H]8CC[C@@]7(C)[C@]5(C)C[C@H]6O)[C@H](O)[C@@H](O)[C@@H]4O)O[C@H](CO)[C@H]3O)O[C@@H]2CO)[C@H](O)[C@H](O)[C@H]1O, the IC50 (J774.A1) was 0.32 µM, the IC50 (HEK293) was 1.3 µM and the IC50 (WEHI-164) was 1.7 µM.
CC1(C)CC[C@]2(C(=O)O[C@@H]3O[C@H](CO)[C@@H](O)[C@H](O)[C@H]3O)CC[C@]3(C)C(=CC[C@@H]4[C@@]5(C)CC[C@H](O[C@H]6OC[C@H](O)[C@H](O[C@@H]7O[C@H](CO)[C@@H](O)[C@H](O)[C@H]7O)[C@H]6O)C(C)(C)[C@@H]5CC[C@]43C)[C@@H]2C1 showed an IC50 (J774.A1) of 3.9 µM and an IC50 (WEHI-164) of 4.6 µM.
Compound C[C@@H]1O[C@@H](O[C@H]2[C@H](O)[C@@H](O)[C@H](O[C@@H]3[C@@H](O)[C@H](OC[C@H]4O[C@@H](OC(=O)[C@]56CCC(C)(C)C[C@H]5C5=CC[C@@H]7[C@@]8(C)CC[C@H](O[C@H]9OC[C@H](O)[C@H](O[C@@H]%10O[C@H](CO)[C@@H](O[C@@H]%11O[C@H](CO)[C@@H](O)[C@H](O)[C@H]%11O)[C@H](O)[C@H]%10O)[C@H]9O)C(C)(C)[C@@H]8CC[C@@]7(C)[C@]5(C)CC6)[C@H](O)[C@@H](O)[C@@H]4O)O[C@H](CO)[C@H]3O)O[C@@H]2CO)[C@H](O)[C@H](O)[C@H]1O has an IC50 (J774.A1) of 9 µM.
